From ChEMBL document CHEMBL1154076, “New furanoflavanoids, intestinal alpha-glucosidase inhibitory and free-radical (DPPH) scavenging, activity from antihyperglycemic root extract of Derris indica (Lam.)” (Bioorg Med Chem, 2009)
The source made the active and inactive calls. The calls are words filed in the database; no cut-off is given here.

Columns and labels:
[1] = Inhibition of rat alpha-glucosidase assessed as p-nitrophenol release at 50 ug/ml
Summary of the method: (§1)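 Crude enzyme is the sonicated supernatant of rat intestinal acetone powder in normal saline (100:1 w/v). Sample (5 mg/mL DMSO stock) in 100 mM phosphate buffer, pH 6.8, is preincubated 5 min with enzyme. p-Nitrophenyl-α-D-glucopyranoside (5 mM solution) is added, and p-nitrophenol is read at 405 nm after 5 min. Blanks omit substrate; the control is DMSO. Inhibition % = (1 − B/A) × 100. IC50 is taken by log regression over ≥5 dilutions. n = 3.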

[2] = tested on: Radical scavenging activity; assay: Antioxidant activity assessed as DPPH radical scavenging activity; assay type: functional
Summary of the method: (§2)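 DPPH (0.5 mM solution in absolute ethanol) is mixed with test sample (1 mg/mL DMSO stock) in 0.1 M Tris-HCl, pH 7.4. The mixture is shaken, kept in the dark for 30 min, and read at 517 nm. Scavenging % = (1 − B/A) × 100 versus a no-sample control. SC50 comes from logarithmic regression over at least five dilutions. n = 3.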

[3] = tested on: Radical scavenging activity; assay: Antioxidant activity against DPPH radical assessed as concentration required for 50% scavenging activity; assay type: functional; summary of the method: as §2
Rattus norvegicus = species on record: Rattus norvegicus; assay: Inhibition of rat alpha-glucosidase assessed as p-nitrophenol release; summary of the method: as §1

SMILES	Inhibition [1] [%]	Scavenging [2] [%]	Activity [3] [µM]	Activity (Rattus norvegicus) [µM]	SC50 [2]
O=c1c(O)c(-c2ccc(O)c(O)c2)oc2c1ccc1occc12	37.9	64.9	21		
O=c1cc(-c2ccc(O)c(O)c2)oc2c1ccc1occc12	25.6	55.1	84.6	335	
COc1c(-c2ccc3c(c2)OCO3)oc2cc(O)ccc2c1=O	36	68.3	39		
COc1ccc(-c2cc(=O)c3c(O)cc(OC)cc3o2)cc1 [APIGENIN DIMETHYLETHER]	4.4				inactive
COc1ccc2c(=O)c(OC)c(-c3ccc(OC)c(OC)c3)oc2c1 [FISETIN TETRAMETHYL ETHER]	19.7				inactive
COc1c(-c2ccccc2)oc2c(ccc3occc32)c1=O [KARANJIN]	26.3				inactive
COc1c(C(=O)/C=C(\O)c2ccc3c(c2)OCO3)ccc2occc12 [OVALITENONE]	29.7				inactive
COc1c2ccoc2cc2oc(-c3ccccc3)cc(=O)c12 [PINNATIN]	36.5				inactive
O=C(O)c1ccc2c(c1)OCO2 [PIPERONYLIC ACID]	18.4	2.4			
COc1c(-c2ccc3c(c2)OCO3)oc2c3c(ccc2c1=O)OC(C)(C)C=C3 [PONGACHROMENE]	22.8				inactive
O=c1cc(-c2ccc3c(c2)OCO3)oc2c1ccc1occc12 [PONGAGLABRONE]	8.6				inactive
COc1c(C(=O)/C=C(\O)c2ccccc2)ccc2occc12 [PONGAMOL]	58.2	11.2		104	
COc1c(-c2ccc3c(c2)OCO3)oc2c(ccc3occc32)c1=O [PONGAPIN]	21.4				inactive
COc1cc(O)c2c(=O)cc(-c3ccccc3)oc2c1 [TECHTOCHRYSIN]	28.7				inactive
